What was measured:
[1] = biological target: T1, Apoptosis regulator Bcl-2 (Homo sapiens, UniProt P10415); test: Displacement of FAM-Bid from human Bcl2 by FP assay
How it was run: (§1)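 Competitive fluorescence-polarization binding assay against the recombinant anti-apoptotic protein. Values are reported as Ki ± SD from three to seven independent experiments per compound.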

[2] = biological target: T1, Apoptosis regulator Bcl-2; test: Binding affinity to human Bcl2 by ELISA
PC-3 [3] = test: Induction of apoptosis in human PC3 cell at 5 uM by TUNEL assay; format: functional
How it was run: (§2)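 PC-3 prostate cancer cells were exposed to compound for 4 days, with an untreated control included. Apoptosis was scored by TUNEL using flow cytometry: the BrdU-FITC-positive fraction (M1 marker) is given as the percentage of apoptotic cells.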

Bcl-2-like protein 1 = Bcl-2-like protein 1 (Homo sapiens, UniProt Q07817); test: Displacement of FAM-Bak from human Bcl-xL by FP assay; how it was run: as §1
[4] = biological target: Induced myeloid leukemia cell differentiation protein Mcl-1 (Homo sapiens, UniProt Q07820); test: Displacement of FAM-Bid from human Mcl1 by FP assay
PC-3 [5] = test: Induction of apoptosis in human PC3 cell at 1.25 uM by TUNEL assay; format: functional; how it was run: as §2
PC-3 [6] = test: Induction of apoptosis in human PC3 cell at 20 uM by TUNEL assay; format: functional; how it was run: as §2

T1 sequence (P10415 whole entry): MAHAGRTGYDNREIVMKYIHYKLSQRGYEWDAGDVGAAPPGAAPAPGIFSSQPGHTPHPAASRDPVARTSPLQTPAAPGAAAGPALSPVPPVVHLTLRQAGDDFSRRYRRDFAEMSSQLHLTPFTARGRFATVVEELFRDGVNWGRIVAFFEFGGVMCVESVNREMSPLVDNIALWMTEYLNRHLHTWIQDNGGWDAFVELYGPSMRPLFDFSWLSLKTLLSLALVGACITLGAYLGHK
Sequence of Bcl-2-like protein 1 (Q07817 whole entry): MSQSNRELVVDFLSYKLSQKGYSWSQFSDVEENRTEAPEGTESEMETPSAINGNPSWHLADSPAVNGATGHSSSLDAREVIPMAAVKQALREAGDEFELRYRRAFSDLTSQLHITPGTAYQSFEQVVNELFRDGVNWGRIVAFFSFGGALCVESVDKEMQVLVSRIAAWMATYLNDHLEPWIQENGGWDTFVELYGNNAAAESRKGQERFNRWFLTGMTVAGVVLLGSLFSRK
Sequence of Induced myeloid leukemia cell differentiation protein Mcl-1 (Q07820 whole entry): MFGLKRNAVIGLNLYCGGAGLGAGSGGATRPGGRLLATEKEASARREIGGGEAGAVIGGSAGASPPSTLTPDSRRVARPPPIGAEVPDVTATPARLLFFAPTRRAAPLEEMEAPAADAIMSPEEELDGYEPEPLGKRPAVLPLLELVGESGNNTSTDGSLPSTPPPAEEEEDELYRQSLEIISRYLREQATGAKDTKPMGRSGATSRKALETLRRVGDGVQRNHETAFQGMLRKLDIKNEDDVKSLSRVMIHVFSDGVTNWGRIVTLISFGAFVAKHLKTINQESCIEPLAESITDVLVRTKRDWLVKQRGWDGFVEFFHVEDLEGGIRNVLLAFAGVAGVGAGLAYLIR

SMILES	Ki [1]	IC50 [2]	Ki [4]	other results
Cc1cc2c(C(C)C)c(O)c(O)c(C=O)c2c(O)c1-c1c(C)cc2c(C(C)C)c(O)c(O)c(C=O)c2c1O [GOSSYPOL]	–	–	180 nM	Ki (Bcl-2-like protein 1): 480 nM
CC[C@H](C)[C@H](NC(=O)[C@H](CC(N)=O)NC(=O)[C@H](CCCN=C(N)N)NC(=O)[C@@H](NC(=O)[C@@H](NC(=O)[C@H](CC(=O)O)NC(=O)[C@H](CCC(=O)O)NC(=O)[C@@H](N)CCC(N)=O)[C@@H](C)CC)[C@@H](C)CC)C(=O)N[C@@H](C)C(=O)N[C@@H](CCCN=C(N)N)C(=O)N[C@@H](Cc1c[nH]cn1)C(=O)N[C@@H](CC(C)C)C(=O)N[C@@H](C)C(=O)N[C@@H](CCC(N)=O)C(=O)N[C@H](C(=O)NCC(=O)N[C@@H](CC(=O)O)C(=O)N[C@@H](CO)C(=O)N[C@@H](CCSC)C(=O)N[C@@H](CC(=O)O)C(=O)N[C@@H](CCCN=C(N)N)C(=O)O)C(C)C	–	–	12 nM	IC50 [4]: 52 nM
COc1c(Cc2ccccc2C(C)C)cc(C(=O)Nc2ccc(S(=O)(=O)c3ccccc3C(C)(C)C)cc2)c(OC)c1OC	25000 nM	–	–	Activity (PC-3 [6]): 1.2%

The remaining compounds from weak to strong by Ki [1], led by results:

Ki [1]	IC50 [2]	Ki [4]	SMILES	other results
24100 nM	53100 nM	–	CC(C)c1cc(C(=O)Nc2ccccc2)c(O)c(O)c1O	–
8300 nM	7200 nM	–	O=C(Nc1ccccc1)c1cc(Cc2ccccc2)c(O)c(O)c1O	–
930 nM	1600 nM	–	O=C(Nc1ccc(S(=O)(=O)c2ccccc2)cc1)c1cc(Cc2ccccc2)c(O)c(O)c1O	–
290 nM	700 nM	260 nM	CC(C)c1ccccc1Cc1cc(C(=O)Nc2ccc(S(=O)(=O)c3ccccc3C(C)(C)C)cc2)c(O)c(O)c1O	Activity (PC-3 [3]): 89.5%; IC50 (Bcl-2-like protein 1): 6580 nM; Ki (Bcl-2-like protein 1): 1110 nM; IC50 [4]: 1030 nM; Activity (PC-3 [5]): 11.2%
